The subject of assay [1] is Trichophyton mentagrophytes. The assay is described as follows: […] activity against Trichophyton mentagrophytes ATCC 28185 assessed as zone of inhibition at 1 mg/mL. It counts as functional, organism-based. The essentials:
(§1)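 Disk diffusion: fungal inoculum of known concentration mixed into potato dextrose or Mueller Hinton agar and poured as a lawn. Samples at 1 mg/mL were applied to 6 mm filter paper disks, solvent evaporated, and disks placed on the seeded agar with solvent and positive controls. After incubation, the zone of inhibition outside the disk was measured as radius in mm.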

For another assay, the system named is P388. The experiment in a line: Antitumor activity against mouse P388 cells after 72 hrs by MTT assay. Type of assay: functional, cell-based. The note with it: P388, 72 h. The essentials:
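P388 murine leukemia cells were incubated 72 h with a 2-fold dilution series of sample, tested from 1 mg/mL. Growth was read by MTT reduction to formazan (absorbance) relative to untreated control cells. The concentration giving 50% growth reduction is reported as IC50.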
(In general: Formazan colour is commonly taken as a measure of viable cells.)

Assay [2] deals with Trichophyton mentagrophytes. The assay is described as follows: […] activity against Trichophyton mentagrophytes ATCC 28185 assessed as zone of inhibition. Type of assay: functional. The essentials: as §1

Active and inactive are the calls of the source. The calls are words filed in the database; no cut-off is given here.

For orientation: IC50 means the concentration that inhibits the measured activity by half.

In the case of `COC(C)(C)[C@H](O)CC/C(C)=C/CC/C(C)=C/CCC(C)=O`, the result in assay [1] was inactive. This compound also displayed an IC50 with P388 above 40 µM. In assay [2], the “inhibition zone (IZ)” value amounted to 1 mm.

As for `CC(=O)CC/C=C(\C)CC/C=C(\C)CC/C=C(/C)CO`, the result in assay [1] was inactive. This compound also had an IC50 with P388 above 40 µM. In assay [2], the “inhibition zone (IZ)” value came to 1 mm.

Turning to `CC(=O)CC/C=C(\C)CC/C=C(\C)CC[C@@H](O)C(C)(C)O`, in assay [1], the outcome was inactive. Moreover, the IC50 in the assay with P388 is above 40 µM. In assay [2], the “inhibition zone (IZ)” value is 1 mm.

For `CC(=O)CC/C=C(\C)CC[C@H]1C(C)(C)[C@@H](O)CC[C@]1(C)O` [MONILIFORMINOL A], the outcome in assay [1] was inactive. Besides, the IC50 in the assay with P388 is above 40 µM. In addition, the “inhibition zone (IZ)” value in assay [2] came out at 1 mm.

With `CC(=O)CC/C=C(\C)CCC1=C(C)CC[C@H](O)C1(C)C`, the outcome in assay [1] was inactive. Also, the IC50 in the assay with P388 is above 40 µM. For the same compound, in assay [2], the “inhibition zone (IZ)” value was found to be 1 mm.

Turning to `CC(=O)CC/C=C(\C)CC[C@H]1C(C)(C)[C@@H](O)CC[C@@]1(C)O` [MONILIFORMINOL B], the result in assay [1] was inactive. Moreover, in the assay with P388, the IC50 was above 40 µM. Besides, the “inhibition zone (IZ)” value in assay [2] was 1 mm.

For `C=C(C)[C@H](O)CC/C(C)=C/CC/C(C)=C/CCC(C)=O`, the outcome in assay [1] was inactive. Besides, the IC50 in the assay with P388 was above 40 µM. Further, the “inhibition zone (IZ)” value in assay [2] amounted to 1 mm.

Values taken from ChEMBL document CHEMBL1156641, “Linear and cyclic C18 terpenoids from the southern Australian marine brown alga Cystophora moniliformis” (J Nat Prod, 2008).
